Assay results published in PMC2808126 (Molecular cancer therapeutics, 2009).
pIC50: −log10 of the molar value. Read-outs that look alike come from different tables or passages of the source.

Experiments:
22Rv1 cells [1] = assay: ATP viability assay; format: cell-based; details: Homo sapiens; for pIC50: 22Rv1, 72 h, read-out: approximate IC50, cell viability (taxanes)
Summary of the method: (§1)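 Lines kept in RPMI 1640 with 10% FBS, except LAPC-4 in Iscove's medium with 5% FBS. About 1,000 cells/well plated in 384-well plates in 1% serum. Test compound added next day at increasing concentrations. For 22Rv1, agents given alone or combined for 48 h, or taxanes for 72 h. Other lines treated 72 h. ATPlite luminescence read, replicate wells averaged, approximate IC50 estimated.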

22Rv1-T cells [2] = assay: ATP viability assay; format: cell-based, human; details: for cell viability response: 22Rv1-T, time course to 72 hours; for pIC50: Homo sapiens, 72 h
Summary of the method: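 Paclitaxel-resistant 22Rv1 subline made by serial passage over about 4 months in rising paclitaxel (0-400ng/ml), then maintained in 5ng/ml paclitaxel. About 1,000 cells/well plated in 1% serum in 384-well plates. Next day, taxanes or test compound added alone, or combined with paclitaxel, for up to 72 h. ATPlite luminescence read, replicate wells averaged.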

22Rv1-T cells [3] = assay: Caspase-3 fluorometric protease assay; format: cell-based, human
[4] = system: MDR1 activity in 22Rv1-T cells; assay: Multidrug resistance assay; format: cell-based, human; details: 15 minutes; for fluorescent calcein retention (MDR1 efflux activity): single agent
PC3 cells = assay: ATP viability assay; format: cell-based; details: Homo sapiens, PC-3, 72 h, read-out: approximate IC50, cell viability
Summary of the method: as §1

C4-2B cells [5] = assay: ATP viability assay; format: cell-based; details: Homo sapiens, 72 h, read-out: approximate IC50, cell viability
Summary of the method: as §1

LNCaP cells = assay: ATP viability assay; format: cell-based; details: Homo sapiens, 72 h, read-out: approximate IC50, cell viability
Summary of the method: as §1

DU145 cells = assay: ATP viability assay; format: cell-based; details: Homo sapiens, DU-145, 72 h, read-out: approximate IC50, cell viability
Summary of the method: as §1

RWPE2-W99 cells = assay: ATP viability assay; format: cell-based; details: Homo sapiens, Keratinocyte, 72 h, read-out: approximate IC50, cell viability
Summary of the method: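 RWPE2-W99 kept in Keratinocyte Serum Free Medium with bovine pituitary extract and human recombinant EGF. About 1,000 cells/well plated in 384-well plates in complete medium. Test compound added next day at increasing concentrations for 72 h. Viability read by ATPlite luminescence, replicate wells averaged, approximate IC50 estimated.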

LAPC-4 cells = assay: ATP viability assay; format: cell-based; details: Homo sapiens, LAPC4, 72 h, read-out: approximate IC50, cell viability
Summary of the method: as §1

22Rv1-Pim1 cells [6] = assay: ATP viability assay; format: cell-based, human; details: 72 hours
C4-2B cells [7] = assay: Cell cycle analysis by flow cytometry; format: cell-based, human; details: 24 hours, untreated 72%
22Rv1 cells [8] = assay: Cell cycle analysis by flow cytometry; format: cell-based, human; details: 24 hours, untreated 60%
[9] = system: phospho-p21^Thr145 in 22Rv1 cells; assay: Western blot of phospho-p21 Thr145; format: cell-based, human
[10] = system: phospho-p21^Thr145 in C4-2B cells; assay: Western blot of phospho-p21 Thr145; format: cell-based, human; details: 5 hour treatment
Summary of the method: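 C4-2B cells, kept in RPMI 1640 with 10% FBS, treated 5 h with increasing concentrations of test compound. Western blot probed for phospho-p21 Thr145 and total p21, with β-actin as loading control.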

[11] = system: p-p21^Thr145 in 22Rv1-Pim1 cells; assay: Western blot of phospho-p21 Thr145; format: cell-based, human; details: 22Rv1-Pim1, 1μM, 2 hours
[12] = system: phosphorylated Bad^Ser112 in 22Rv1-T cells; assay: Western blot of phospho-Bad Ser112; format: cell-based, human; details: 5 hours
Summary of the method: (§2)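 Cells (22Rv1, C4-2B or the paclitaxel-resistant 22Rv1 subline) treated with increasing doses of test compound for 5 h. Lysates immunoblotted for phospho-Bad Ser112 and total Bad, with β-actin as loading control.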

22Rv1-Pim1 cells [13] = assay: Caspase-3 fluorometric protease assay; format: cell-based; details: Homo sapiens, 22Rv1, read-out: fold induction of apoptosis (caspase-3) in 22Rv1-Pim1 compared to 22Rv1
[14] = system: phosphorylated Bad^Ser112 in C4-2B cells; assay: Western blot of phospho-Bad Ser112; format: cell-based, human; details: increasing doses, 5 hours
Summary of the method: as §2

[15] = system: phosphorylated Bad^Ser112 in 22Rv1 cells; assay: Western blot of phospho-Bad Ser112; format: cell-based, human; details: 22Rv1, increasing doses, 5 hours
Summary of the method: as §2

C4-2B cells [16] = assay: Caspase-3 fluorometric protease assay; format: cell-based, human; details: increasing concentrations, 24 hours
Summary of the method: (§3)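 Cells held overnight in 1% serum, then exposed to increasing concentrations of test compound for 24 h. Apoptosis measured as caspase-3 activity with a fluorometric protease assay kit. Activity expressed relative to untreated samples.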

22Rv1 cells [17] = assay: Caspase-3 fluorometric protease assay; format: cell-based, human; details: 22Rv1, increasing concentrations, 24 hours
Summary of the method: as §3

[18] = system: MDR1 mRNA in 22Rv1-T cells; assay: Quantitative real-time RT-PCR of MDR1; format: cell-based, human; details: 22Rv1-T (Supplementary Fig. 3b)
[19] = 22Rv1, 48 h, read-out: cell viability
[20] = read-out: IC50, cell viability (taxanes)

CC(=O)O[C@H]1C(=O)[C@@]2(C)[C@H]([C@H](OC(=O)c3ccccc3)[C@]3(O)C[C@H](OC(=O)[C@H](O)[C@@H](NC(=O)c4ccccc4)c4ccccc4)C(C)=C1C3(C)C)[C@]1(OC(C)=O)CO[C@@H]1C[C@@H]2O [paclitaxel]
viability at 0.0025 µM (22Rv1 cells [1]; [19]): 62.6% | pIC50 (22Rv1 cells [1]): ~8.35 | cell viability response (22Rv1-T cells [2]; 50nM paclitaxel alone): does not respond | pIC50 (22Rv1-T cells [2]; [20]): < 7.00 | change in caspase-3 levels (22Rv1-T cells [3]; increasing doses of paclitaxel alone, 24 hours): lack of change | fluorescent calcein retention (MDR1 efflux activity) [4]: no different from the untreated cells

CN1CCC(CNc2ccc3ncc(-c4cccc(OC(F)(F)F)c4)n3n2)CC1 [SGI-1776]
viability at 2.5 µM (22Rv1 cells [1]; [19]): 63% | pIC50 (PC3 cells): ~5.52 | pIC50 (C4-2B cells [5]): ~5.40 | pIC50 (LNCaP cells): ~5.30 | pIC50 (DU145 cells): ~5.10 | pIC50 (RWPE2-W99 cells): ~5.05 | pIC50 (LAPC-4 cells): < 5.00 | reduction in IC50 in 22Rv1-Pim1 compared to 22Rv1, cell viability (22Rv1-Pim1 cells [6]): ~3 fold | cell viability response (22Rv1-T cells [2]; 2.5μM SGI-1776 alone): minimal response | pIC50 (22Rv1-T cells [2]; read-out: approximate IC50, cell viability): ~5.30 | percentage of cells in the G1 phase (C4-2B cells [7]; 2.5μM): 81% ± 1.24 | percentage of cells in the G1 phase (C4-2B cells [7]; 7.5μM): 95% ± 0.16 | percentage of cells in the G1 phase (22Rv1 cells [8]; 22Rv1, 2.5μM): 70% ± 2.00 | percentage of cells in the G1 phase (22Rv1 cells [8]; 22Rv1, 7.5μM): 81% ± 1.17 | effect on p-p21^Thr145 abundance ([9]; 22Rv1, 1μM, 2 hours): minimal, if any, effect | concentration of maximal inhibition of phospho-p21^Thr145 ([9]; 22Rv1, 5 hour treatment): 5 µM | concentration at which significant decrease in p-p21^Thr145 was first observed ([9]; parental 22Rv1 (Fig. 3a)): 2.5 to 5 µM | concentration of maximal inhibition of phospho-p21^Thr145 [10]: 7.5 µM | effect on p-p21^Thr145 abundance [11]: dramatic inhibition | concentration of maximal inhibition of phosphorylated Bad^Ser112 [12]: 5 to 7.5 µM | fold induction at 2.5 µM (22Rv1-Pim1 cells [13]): 1.6 | increase of caspase-3 activity compared to untreated cells (22Rv1-T cells [3]; 2.5μM SGI-1776, 24 hours): 1.42 fold | caspase-3 activity relative to untreated (100%) (22Rv1-T cells [3]; 2.5μM SGI-1776, 24 hours, ± 3): 142% | increase of caspase-3 activity compared to untreated cells (22Rv1-T cells [3]; 2.5μM SGI-1776 combined with 50nM paclitaxel, 24 hours): 2.7 fold | caspase-3 activity relative to untreated (100%) (22Rv1-T cells [3]; 2.5μM SGI-1776 combined with 50nM paclitaxel, 24 hours, ± 8, p<0.0001): 269% | fluorescent calcein accumulation, combination ([4]; paclitaxel combined with SGI-1776): did not further enhance | fluorescent calcein retention (MDR1 efflux activity) [4]: dose-dependent increase | phosphorylated Bad^Ser112 protein levels [14]: dose-dependent decrease | phosphorylated Bad^Ser112 protein levels [15]: dose-dependent decrease | caspase-3 activity levels (C4-2B cells [16]): dose-dependent increase | caspase-3 activity levels (22Rv1 cells [17]): dose-dependent increase | MDR1 mRNA expression levels [18]: did not alter

CC(=O)O[C@@]12CO[C@@H]1C[C@H](O)[C@@]1(C)C(=O)[C@H](O)C3=C(C)[C@@H](OC(=O)[C@H](O)[C@@H](NC(=O)OC(C)(C)C)c4ccccc4)C[C@@](O)([C@@H](OC(=O)c4ccccc4)[C@H]21)C3(C)C [docetaxel]
pIC50 (22Rv1 cells [1]): ~8.60 | pIC50 (22Rv1-T cells [2]; [20]): < 7.00
